Measurements published in article PMC11261800 (Heliyon, 2024).

Tested on: HFF-1 cells
Assay: SA-β-gal activity in D-gal-induced premature aging of HFF-1 cells
Type: cell-based, human
Conditions: 500 μg/mL
Summary of the method: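 HFF-1 fibroblasts were seeded at 2 × 10^4 cells/well and cultured for 24 h. Growth medium was replaced for 72 h with test sample solution containing D-gal at 20 mg/mL final. SA-β-gal activity was detected by X-gal staining, and blue positive cells were viewed by microscopy and counted against the D-gal-injured and blank control groups.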

With `N[C@@H](CCC(=O)N[C@@H](CS)C(=O)NCC(=O)O)C(=O)O` [GSH] the “decrease of SA-β-gal positive staining rate compared with the D-gal group” value was 50.61%.
